Data from ChEMBL document CHEMBL5058577, “EUbOPEN Chemogenomics Library 2 (Multiplex)” (2022).

System: HEK-293T
Assay: Multiplex assay against HEK293T
Format: toxicity, cell-based
Conditions: human
Method in brief: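 Live cells were stained at seeding with Hoechst33342, BioTracker Green Microtubule Cytoskeleton Dye, MitoTracker Red and Annexin V Alexa Fluor 680. Following compound addition, they were imaged on a CQ1 microscope at 37°C and 5% CO2 and gated by CellPathfinder machine learning into Hoechst high-intensity objects or normal cells, with normal cells split into healthy, pyknosed or fragmented nuclei and pyknosed cells into mitotic or apoptotic. Tubulin, mitochondrial-mass and membrane-permeability phenotypes are per cents of healthy-nucleus cells.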

[1] = 12 h, 1 µM, compound concentration 1 uM, replicate 1
[2] = 12 h, 1 µM, compound concentration 1 uM, replicate 2
[3] = 12 h, 10 µM, compound concentration 10 uM, replicate 1
[4] = 12 h, 10 µM, compound concentration 10 uM, replicate 2
[5] = 24 h, 1 µM, compound concentration 1 uM, replicate 1
[6] = 24 h, 1 µM, compound concentration 1 uM, replicate 2
[7] = 24 h, 10 µM, compound concentration 10 uM, replicate 1
[8] = 24 h, 10 µM, compound concentration 10 uM, replicate 2
[9] = 48 h, 1 µM, compound concentration 1 uM, replicate 1
[10] = 48 h, 1 µM, compound concentration 1 uM, replicate 2
[11] = 48 h, 10 µM, compound concentration 10 uM, replicate 1
[12] = 48 h, 10 µM, compound concentration 10 uM, replicate 2

SMILES: S=C(NCCCc1c[nH]cn1)NCCCN(Cc1ccc(Cl)c(Cl)c1)c1ccc(Br)cn1
- Population Apoptotic (%) [1]: 39%
- Population Fragmented Nuclei (%) [1]: 8%
- Population Healthy Nuclei (%) [1]: 78%
- Population Hoechst High Intensity Objects (%) [1]: 17%
- Population Membrane Permeable-Phenotype (%) [1]: 0%
- Population Mitochondria Different-Phenotype (%) [1]: 50%
- Population Mitotic Cells (%) [1]: 60%
- Population Normal (%) [1]: 82%
- Population Pyknosed Nuclei (%) [1]: 13%
- Population Tubulin-Different-Phenotype (%) [1]: 36%
- Total Cell Count [1]: 378
- Population Apoptotic (%) [2]: 53%
- Population Fragmented Nuclei (%) [2]: 5%
- Population Healthy Nuclei (%) [2]: 79%
- Population Hoechst High Intensity Objects (%) [2]: 6%
- Population Mitochondria Different-Phenotype (%) [2]: 58%
- Population Mitotic Cells (%) [2]: 46%
- Population Normal (%) [2]: 93%
- Population Pyknosed Nuclei (%) [2]: 14%
- Population Tubulin-Different-Phenotype (%) [2]: 35%
- Total Cell Count [2]: 294
- Population Apoptotic (%) [3]: 90%
- Population Fragmented Nuclei (%) [3]: 4%
- Population Healthy Nuclei (%) [3]: 57%
- Population Hoechst High Intensity Objects (%) [3]: 33%
- Population Membrane Permeable-Phenotype (%) [3]: 0%
- Population Mitochondria Different-Phenotype (%) [3]: 77%
- Population Mitotic Cells (%) [3]: 9%
- Population Normal (%) [3]: 66%
- Population Pyknosed Nuclei (%) [3]: 38%
- Population Tubulin-Different-Phenotype (%) [3]: 78%
- Total Cell Count [3]: 242
- Population Apoptotic (%) [4]: 77%
- Population Fragmented Nuclei (%) [4]: 8%
- Population Healthy Nuclei (%) [4]: 71%
- Population Hoechst High Intensity Objects (%) [4]: 19%
- Population Mitochondria Different-Phenotype (%) [4]: 84%
- Population Mitotic Cells (%) [4]: 22%
- Population Normal (%) [4]: 80%
- Population Pyknosed Nuclei (%) [4]: 19%
- Total Cell Count [4]: 229
- Population Apoptotic (%) [5]: 39%
- Population Fragmented Nuclei (%) [5]: 10%
- Population Healthy Nuclei (%) [5]: 73%
- Population Hoechst High Intensity Objects (%) [5]: 22%
- Population Membrane Permeable-Phenotype (%) [5]: 0%
- Population Mitochondria Different-Phenotype (%) [5]: 45%
- Population Mitotic Cells (%) [5]: 60%
- Population Normal (%) [5]: 77%
- Population Pyknosed Nuclei (%) [5]: 16%
- Population Tubulin-Different-Phenotype (%) [5]: 32%
- Total Cell Count [5]: 326
- Population Apoptotic (%) [6]: 41%
- Population Fragmented Nuclei (%) [6]: 9%
- Population Healthy Nuclei (%) [6]: 81%
- Population Hoechst High Intensity Objects (%) [6]: 13%
- Population Mitochondria Different-Phenotype (%) [6]: 48%
- Population Mitotic Cells (%) [6]: 58%
- Population Normal (%) [6]: 86%
- Population Pyknosed Nuclei (%) [6]: 9%
- Total Cell Count [6]: 301
- Population Apoptotic (%) [7]: 85%
- Population Fragmented Nuclei (%) [7]: 11%
- Population Healthy Nuclei (%) [7]: 49%
- Population Hoechst High Intensity Objects (%) [7]: 48%
- Population Membrane Permeable-Phenotype (%) [7]: 1%
- Population Mitochondria Different-Phenotype (%) [7]: 75%
- Population Mitotic Cells (%) [7]: 14%
- Population Normal (%) [7]: 51%
- Population Pyknosed Nuclei (%) [7]: 39%
- Population Tubulin-Different-Phenotype (%) [7]: 78%
- Total Cell Count [7]: 237
- Population Apoptotic (%) [8]: 82%
- Population Fragmented Nuclei (%) [8]: 16%
- Population Healthy Nuclei (%) [8]: 59%
- Population Hoechst High Intensity Objects (%) [8]: 39%
- Population Membrane Permeable-Phenotype (%) [8]: 0%
- Population Mitochondria Different-Phenotype (%) [8]: 82%
- Population Mitotic Cells (%) [8]: 17%
- Population Normal (%) [8]: 61%
- Population Pyknosed Nuclei (%) [8]: 23%
- Total Cell Count [8]: 200
- Population Apoptotic (%) [9]: 47%
- Population Fragmented Nuclei (%) [9]: 14%
- Population Healthy Nuclei (%) [9]: 65%
- Population Hoechst High Intensity Objects (%) [9]: 36%
- Population Membrane Permeable-Phenotype (%) [9]: 3%
- Population Mitochondria Different-Phenotype (%) [9]: 38%
- Population Mitotic Cells (%) [9]: 52%
- Population Normal (%) [9]: 63%
- Population Pyknosed Nuclei (%) [9]: 19%
- Population Tubulin-Different-Phenotype (%) [9]: 29%
- Total Cell Count [9]: 307
- Population Apoptotic (%) [10]: 36%
- Population Fragmented Nuclei (%) [10]: 17%
- Population Healthy Nuclei (%) [10]: 73%
- Population Hoechst High Intensity Objects (%) [10]: 27%
- Population Membrane Permeable-Phenotype (%) [10]: 0%
- Population Mitochondria Different-Phenotype (%) [10]: 32%
- Population Mitotic Cells (%) [10]: 63%
- Population Normal (%) [10]: 72%
- Population Pyknosed Nuclei (%) [10]: 9%
- Population Tubulin-Different-Phenotype (%) [10]: 19%
- Total Cell Count [10]: 277
- Population Apoptotic (%) [11]: 84%
- Population Fragmented Nuclei (%) [11]: 23%
- Population Healthy Nuclei (%) [11]: 23%
- Population Hoechst High Intensity Objects (%) [11]: 75%
- Population Membrane Permeable-Phenotype (%) [11]: 0%
- Population Mitochondria Different-Phenotype (%) [11]: 86%
- Population Mitotic Cells (%) [11]: 15%
- Population Normal (%) [11]: 24%
- Population Pyknosed Nuclei (%) [11]: 52%
- Population Tubulin-Different-Phenotype (%) [11]: 53%
- Total Cell Count [11]: 256
- Population Apoptotic (%) [12]: 75%
- Population Fragmented Nuclei (%) [12]: 21%
- Population Hoechst High Intensity Objects (%) [12]: 67%
- Population Mitochondria Different-Phenotype (%) [12]: 80%
- Population Mitotic Cells (%) [12]: 25%
- Population Normal (%) [12]: 32%
- Population Pyknosed Nuclei (%) [12]: 55%
- Population Tubulin-Different-Phenotype (%) [12]: 40%
- Total Cell Count [12]: 203

SMILES: C[C@H](NC(=O)CNC(=O)c1cccc(Cl)c1)c1ccccc1
- Population Apoptotic (%) [1]: 33%
- Population Fragmented Nuclei (%) [1]: 5%
- Population Healthy Nuclei (%) [1]: 79%
- Population Hoechst High Intensity Objects (%) [1]: 8%
- Population Membrane Permeable-Phenotype (%) [1]: 0%
- Population Mitochondria Different-Phenotype (%) [1]: 39%
- Population Mitotic Cells (%) [1]: 66%
- Population Normal (%) [1]: 91%
- Population Pyknosed Nuclei (%) [1]: 15%
- Population Tubulin-Different-Phenotype (%) [1]: 29%
- Total Cell Count [1]: 449
- Population Apoptotic (%) [2]: 48%
- Population Fragmented Nuclei (%) [2]: 6%
- Population Healthy Nuclei (%) [2]: 84%
- Population Hoechst High Intensity Objects (%) [2]: 4%
- Population Mitochondria Different-Phenotype (%) [2]: 52%
- Population Mitotic Cells (%) [2]: 51%
- Population Normal (%) [2]: 95%
- Population Pyknosed Nuclei (%) [2]: 9%
- Population Tubulin-Different-Phenotype (%) [2]: 17%
- Total Cell Count [2]: 384
- Population Apoptotic (%) [3]: 41%
- Population Fragmented Nuclei (%) [3]: 6%
- Population Healthy Nuclei (%) [3]: 76%
- Population Hoechst High Intensity Objects (%) [3]: 7%
- Population Membrane Permeable-Phenotype (%) [3]: 0%
- Population Mitochondria Different-Phenotype (%) [3]: 54%
- Population Mitotic Cells (%) [3]: 58%
- Population Normal (%) [3]: 92%
- Population Pyknosed Nuclei (%) [3]: 17%
- Population Tubulin-Different-Phenotype (%) [3]: 39%
- Total Cell Count [3]: 362
- Population Apoptotic (%) [4]: 58%
- Population Fragmented Nuclei (%) [4]: 7%
- Population Healthy Nuclei (%) [4]: 77%
- Population Hoechst High Intensity Objects (%) [4]: 13%
- Population Mitochondria Different-Phenotype (%) [4]: 61%
- Population Mitotic Cells (%) [4]: 41%
- Population Normal (%) [4]: 86%
- Population Pyknosed Nuclei (%) [4]: 15%
- Population Tubulin-Different-Phenotype (%) [4]: 33%
- Total Cell Count [4]: 272
- Population Apoptotic (%) [5]: 23%
- Population Fragmented Nuclei (%) [5]: 9%
- Population Healthy Nuclei (%) [5]: 80%
- Population Hoechst High Intensity Objects (%) [5]: 4%
- Population Membrane Permeable-Phenotype (%) [5]: 1%
- Population Mitochondria Different-Phenotype (%) [5]: 25%
- Population Mitotic Cells (%) [5]: 76%
- Population Normal (%) [5]: 95%
- Population Pyknosed Nuclei (%) [5]: 10%
- Population Tubulin-Different-Phenotype (%) [5]: 15%
- Total Cell Count [5]: 646
- Population Apoptotic (%) [6]: 45%
- Population Fragmented Nuclei (%) [6]: 7%
- Population Healthy Nuclei (%) [6]: 84%
- Population Hoechst High Intensity Objects (%) [6]: 2%
- Population Membrane Permeable-Phenotype (%) [6]: 0%
- Population Mitochondria Different-Phenotype (%) [6]: 32%
- Population Mitotic Cells (%) [6]: 54%
- Population Normal (%) [6]: 97%
- Population Pyknosed Nuclei (%) [6]: 7%
- Population Tubulin-Different-Phenotype (%) [6]: 9%
- Total Cell Count [6]: 476
- Population Apoptotic (%) [7]: 43%
- Population Fragmented Nuclei (%) [7]: 9%
- Population Healthy Nuclei (%) [7]: 77%
- Population Hoechst High Intensity Objects (%) [7]: 4%
- Population Membrane Permeable-Phenotype (%) [7]: 0%
- Population Mitochondria Different-Phenotype (%) [7]: 39%
- Population Mitotic Cells (%) [7]: 56%
- Population Normal (%) [7]: 95%
- Population Pyknosed Nuclei (%) [7]: 12%
- Population Tubulin-Different-Phenotype (%) [7]: 25%
- Total Cell Count [7]: 505
- Population Apoptotic (%) [8]: 58%
- Population Fragmented Nuclei (%) [8]: 10%
- Population Healthy Nuclei (%) [8]: 78%
- Population Hoechst High Intensity Objects (%) [8]: 9%
- Population Mitochondria Different-Phenotype (%) [8]: 49%
- Population Mitotic Cells (%) [8]: 41%
- Population Normal (%) [8]: 90%
- Population Pyknosed Nuclei (%) [8]: 11%
- Population Tubulin-Different-Phenotype (%) [8]: 19%
- Total Cell Count [8]: 303
- Population Apoptotic (%) [9]: 19%
- Population Fragmented Nuclei (%) [9]: 13%
- Population Healthy Nuclei (%) [9]: 80%
- Population Hoechst High Intensity Objects (%) [9]: 3%
- Population Membrane Permeable-Phenotype (%) [9]: 0%
- Population Mitochondria Different-Phenotype (%) [9]: 15%
- Population Mitotic Cells (%) [9]: 80%
- Population Normal (%) [9]: 96%
- Population Pyknosed Nuclei (%) [9]: 5%
- Population Tubulin-Different-Phenotype (%) [9]: 12%
- Total Cell Count [9]: 984
- Population Apoptotic (%) [10]: 30%
- Population Healthy Nuclei (%) [10]: 81%
- Population Hoechst High Intensity Objects (%) [10]: 2%
- Population Membrane Permeable-Phenotype (%) [10]: 2%
- Population Mitochondria Different-Phenotype (%) [10]: 16%
- Population Mitotic Cells (%) [10]: 70%
- Population Normal (%) [10]: 97%
- Population Tubulin-Different-Phenotype (%) [10]: 6%
- Total Cell Count [10]: 606
- Population Apoptotic (%) [11]: 44%
- Population Fragmented Nuclei (%) [11]: 15%
- Population Healthy Nuclei (%) [11]: 77%
- Population Hoechst High Intensity Objects (%) [11]: 1%
- Population Membrane Permeable-Phenotype (%) [11]: 0%
- Population Mitochondria Different-Phenotype (%) [11]: 26%
- Population Mitotic Cells (%) [11]: 55%
- Population Normal (%) [11]: 98%
- Population Pyknosed Nuclei (%) [11]: 7%
- Population Tubulin-Different-Phenotype (%) [11]: 18%
- Total Cell Count [11]: 735
- Population Apoptotic (%) [12]: 35%
- Population Fragmented Nuclei (%) [12]: 19%
- Population Healthy Nuclei (%) [12]: 72%
- Population Hoechst High Intensity Objects (%) [12]: 2%
- Population Mitochondria Different-Phenotype (%) [12]: 28%
- Population Mitotic Cells (%) [12]: 64%
- Population Normal (%) [12]: 97%
- Population Tubulin-Different-Phenotype (%) [12]: 16%
- Total Cell Count [12]: 462
